{"source": "paper PMC10286098", "about": "(ACS Omega, 2023)", "key": {"MRC-5 cells": {"test_system": "MRC-5 cells", "conditions": "MRC-5 normal lung cells, WST-1, mean ± standard error"}, "hDHODH": {"molecular_target": "hDHODH (Homo sapiens, UniProt Q02127)", "sequence (Q02127 whole entry)": "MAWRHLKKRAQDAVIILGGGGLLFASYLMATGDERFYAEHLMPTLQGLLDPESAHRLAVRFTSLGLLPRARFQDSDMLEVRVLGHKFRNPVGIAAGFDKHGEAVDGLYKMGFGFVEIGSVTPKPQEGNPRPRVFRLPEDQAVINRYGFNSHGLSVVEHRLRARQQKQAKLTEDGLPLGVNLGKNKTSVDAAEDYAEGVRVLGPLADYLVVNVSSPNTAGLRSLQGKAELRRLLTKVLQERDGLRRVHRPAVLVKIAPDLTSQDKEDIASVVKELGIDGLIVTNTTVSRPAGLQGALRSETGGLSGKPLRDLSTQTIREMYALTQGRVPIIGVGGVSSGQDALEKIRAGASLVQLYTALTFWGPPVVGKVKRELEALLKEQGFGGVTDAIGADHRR", "assay": "hDHODH fluorescence-based", "assay_type": "biochemical", "conditions": "for pIC50: IC50 over hDHODH, fluorescence-based assay, 10-dose, 3-fold dilution from 10 μM; for fold of the reported DHODH inhibitory activity of Leflunomide: versus Leflunomide 600 nM", "outline": "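Contract-run assay in which human DHODH oxidizes L-DHO to orotate, coupled to resazurin conversion to resorufin. Test compounds were run as 10 doses in singlet, with 3-fold dilutions from 10 μM. Reactions ran 60 min at room temperature. Orotate stop mix (5 mM final) was added, then resorufin fluorescence was read.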"}, "[1]": {"conditions": "A549 cells, WST-1, 24 h, mean ± standard error"}, "[2]": {"conditions": "H1299 cells, WST-1, 24 h, mean ± standard error"}, "[3]": {"conditions": "H1975 cells, WST-1, 24 h, mean ± standard error"}}, "note": "pIC50: −log10 of the molar value. Read-outs that look alike come from different tables or passages of the source.", "data": [{"smiles": "COc1ccc(-c2ccc3[nH]cc(C(=O)Nc4cccc(C(F)(F)F)c4)c3c2)cc1", "note": "[4b, 5-(4-Methoxyphenyl)-N-(3-(trifluoromethyl)phenyl)-1H-indole-3-carboxamide]", "values": [{"measurement": "TC50", "setting": "A549 cells; [1]", "value": "17 ± 0.5", "unit": "µM"}, {"measurement": "TC50", "setting": "H1299 cells; [2]", "value": "17 ± 0.3", "unit": "µM"}, {"measurement": "TC50", "setting": "H1975 cells; [3]", "value": "35 ± 4.0", "unit": "µM"}]}, {"smiles": "O=C(Nc1cccc(C(F)(F)F)c1)c1c[nH]c2ccc(Nc3ccc(O)cc3)cc12", "note": "[5a, 5-((4-Hydroxyphenyl)amino)-N-(3-(trifluoromethyl)phenyl)-1H-indole-3-carboxamide]", "values": [{"measurement": "TC50", "setting": "A549 cells; [1]", "value": "32 ± 0.9", "unit": "µM"}, {"measurement": "TC50", "setting": "H1299 cells; [2]", "value": "33 ± 0.7", "unit": "µM"}, {"measurement": "TC50", "setting": "H1975 cells; [3]", "value": "33 ± 2.0", "unit": "µM"}]}, {"smiles": "O=C(Nc1cccc(C(F)(F)F)c1)c1c[nH]c2ccc(Nc3cccc([N+](=O)[O-])c3)cc12", "note": "[5d, 5-((3-Nitrophenyl)amino)-N-(3-(trifluoromethyl)phenyl)-1H-indole-3-carboxamide]", "values": [{"measurement": "TC50", "setting": "A549 cells; [1]", "value": "16 ± 0.4", "unit": "µM"}, {"measurement": "TC50", "setting": "H1299 cells; [2]", "value": "18 ± 0.5", "unit": "µM"}, {"measurement": "TC50", "setting": "H1975 cells; [3]", "value": "29 ± 4.0", "unit": "µM"}]}, {"smiles": "Cc1oncc1C(=O)Nc1ccc(C(F)(F)F)cc1", "note": "[Leflunomide, reference compound]", "values": [{"measurement": "TC50", "setting": "A549 cells", "value": "100 < TC50 <300 μM"}, {"measurement": "TC50", "setting": "H1299 cells", "value": "300 < μM"}, {"measurement": "TC50", "setting": "H1975 cells", "value": "100 < μM"}, {"measurement": "TC50", "setting": "MRC-5 cells", "value": "300 < μM"}]}, {"smiles": "CNC(=O)c1cc(Oc2ccc(NC(=O)Nc3ccc(Cl)c(C(F)(F)F)c3)c(F)c2)ccn1", "note": "[Regorafenib, reference compound]", "values": [{"measurement": "decrease of cell viability", "setting": "A549 cells; A549, 100 μM, 24 h, preliminary screening (Figure S1)", "value": "more than 50%"}, {"measurement": "TC50", "setting": "A549 cells; [1]", "value": "13 ± 0.8", "unit": "µM"}, {"measurement": "decrease of cell viability", "setting": "H1299 cells; H1299, 100 μM, 24 h, preliminary screening (Figure S1)", "value": "more than 50%"}, {"measurement": "TC50", "setting": "H1299 cells; [2]", "value": "10 ± 0.4", "unit": "µM"}, {"measurement": "decrease of cell viability", "setting": "H1975 cells; H1975, 100 μM, 24 h, preliminary screening (Figure S1)", "value": "more than 50%"}, {"measurement": "TC50", "setting": "H1975 cells; [3]", "value": "16 ± 0.5", "unit": "µM"}, {"measurement": "TC50", "setting": "MRC-5 cells", "value": "18 ± 2.0", "unit": "µM"}]}, {"smiles": "O=C(Nc1cccc(C(F)(F)F)c1)c1c[nH]c2ccc(Br)cc12", "note": "[compound 3, 5-Bromo-N-(3-(trifluoromethyl)phenyl)-1H-indole-3-carboxamide]", "values": [{"measurement": "pIC50", "setting": "hDHODH", "value": 6.71}, {"measurement": "fold of the reported DHODH inhibitory activity of Leflunomide", "setting": "hDHODH", "value": 3, "unit": "fold"}, {"measurement": "TC50", "setting": "A549 cells; [1]", "value": "22 ± 1.0", "unit": "µM"}, {"measurement": "TC50", "setting": "H1299 cells; [2]", "value": "27 ± 0.8", "unit": "µM"}, {"measurement": "TC50", "setting": "H1975 cells; [3]", "value": "28 ± 2.0", "unit": "µM"}, {"measurement": "TC50", "setting": "MRC-5 cells", "value": "45 ± 8.0", "unit": "µM"}]}, {"smiles": "O=C(Nc1cccc(C(F)(F)F)c1)c1c[nH]c2ccc(-c3cccc(CN4CCOCC4)c3)cc12", "note": "[compound 4a, 5-(3-(Morpholinomethyl)phenyl)-N-(3-(trifluoromethyl)phenyl)-1H-indole-3-carboxamide]", "values": [{"measurement": "pIC50", "setting": "hDHODH", "value": 5.92}, {"measurement": "TC50", "setting": "A549 cells; [1]", "value": "13 ± 0.3", "unit": "µM"}, {"measurement": "TC50", "setting": "H1299 cells; [2]", "value": "13 ± 0.1", "unit": "µM"}, {"measurement": "TC50", "setting": "H1975 cells; [3]", "value": "23 ± 2.0", "unit": "µM"}, {"measurement": "TC50", "setting": "MRC-5 cells", "value": "17 ± 3.0", "unit": "µM"}]}, {"smiles": "COc1ccc(Nc2ccc3[nH]cc(C(=O)Nc4cccc(C(F)(F)F)c4)c3c2)cc1OC", "note": "[compound 5b, 5-((3,4-Dimethoxyphenyl)amino)-N-(3-(trifluoromethyl)phenyl)-1H-indole-3-carboxamide]", "values": [{"measurement": "TC50", "setting": "A549 cells; [1]", "value": "19 ± 0.4", "unit": "µM"}, {"measurement": "TC50", "setting": "H1299 cells; [2]", "value": "16 ± 0.6", "unit": "µM"}, {"measurement": "TC50", "setting": "H1975 cells; [3]", "value": "25 ± 5.0", "unit": "µM"}]}, {"smiles": "O=C(Nc1cccc(C(F)(F)F)c1)c1c[nH]c2ccc(Nc3ccc([N+](=O)[O-])cc3)cc12", "note": "[compound 5c, 5-((4-Nitrophenyl)amino)-N-(3-(trifluoromethyl)phenyl)-1H-indole-3-carboxamide]", "values": [{"measurement": "pIC50", "setting": "hDHODH", "value": 6.38}, {"measurement": "fold of the reported DHODH inhibitory activity of Leflunomide", "setting": "hDHODH", "value": 1.5, "unit": "fold"}, {"measurement": "TC50", "setting": "A549 cells; [1]", "value": "11 ± 0.5", "unit": "µM"}, {"measurement": "TC50", "setting": "H1299 cells; [2]", "value": "11 ± 0.3", "unit": "µM"}, {"measurement": "TC50", "setting": "H1975 cells; [3]", "value": "15 ± 1.0", "unit": "µM"}, {"measurement": "TC50", "setting": "MRC-5 cells", "value": "17 ± 0.3", "unit": "µM"}]}]}
